Reference: ChEMBL document CHEMBL1127574, “Design and synthesis of ellipticinium salts and 1,2-dihydroellipticines with high selectivities against human CNS cancers in vitro” (1994)

Legend:
Format in all cases: functional
HCT-116 = assay: Tested in vitro for cytotoxicity in HCT116 cell line of Colon Cancer; conditions: Homo sapiens, read-out: Log TGI (converted)
Method in brief: (§1)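 Compounds dissolved in DMSO, then diluted 500-fold into aqueous medium. The resulting aqueous solutions or suspensions were added to the cultured human tumour cell lines, and the cells were exposed for 48 h. Growth was read colorimetrically in one of two ways: a metabolic assay in which viable cells reduce a tetrazolium salt to a formazan dye, or a protein stain for total cellular protein.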

HOP-92 = assay: Tested in vitro for cytotoxicity in HOP-92 cell line of Non-Small Cell Lung Cancer; conditions: Homo sapiens, read-out: Log TGI (converted); method in brief: as §1
SW-620 = assay: Tested in vitro for cytotoxicity in SW-620 cell line of Colon Cancer; conditions: Homo sapiens, read-out: Log TGI (converted)
Method in brief: (§2)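 Compounds dissolved in DMSO and diluted 500-fold into aqueous medium; aliquots of the resulting solutions or suspensions added to cultured human tumor cells for 48 h. Growth read colorimetrically, either by tetrazolium reduction to formazan by viable cells or by protein staining of total cellular protein.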

NCI-H522 = assay: Tested in vitro for cytotoxicity in NCI-H522 cell line of Non-Small Cell Lung Cancer; conditions: Homo sapiens, read-out: Log TGI (converted); method in brief: as §1
DMS-273 = assay: Tested in vitro for cytotoxicity in DMS273 cell line of Small Cell Lung Cancer; conditions: Homo sapiens, read-out: Log TGI (converted); method in brief: as §1
OVCAR-8 = assay: Tested in vitro for cytotoxicity in OVCAR-8 cell line of Ovarian Cancer; conditions: Homo sapiens, read-out: Log TGI (converted); method in brief: as §1
OVCAR-3 = assay: Tested in vitro for cytotoxicity in OVCAR-3 cell line of Ovarian Cancer; conditions: Homo sapiens, read-out: Log TGI (converted)
Method in brief: (§3)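 Compound DMSO solutions diluted 500-fold into aqueous medium; the resulting solutions or suspensions were added to cultured human tumor cells for 48 h. Growth was read colorimetrically, either by tetrazolium reduction to formazan by viable cells or by a protein stain for total cellular protein.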

HL-60 = assay: Tested in vitro for cytotoxicity in HL-60(TB) cell line of Leukemia; conditions: Homo sapiens, read-out: Log TGI (converted)
Method in brief: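 Compounds were dissolved in DMSO and diluted 500-fold in aqueous medium. Aliquots of the resulting solution or suspension were added to the cultured cells for 48 h. Growth was read colorimetrically, either by tetrazolium reduction to formazan in viable cells or by a total-protein stain.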

CCRF-CEM = assay: Tested in vitro for cytotoxicity in CCRF-CEM cell lines; conditions: Homo sapiens; method in brief: as §1
SF-268 [1] = assay: Tested in vitro for cytotoxicity in SF-268 cell lines; conditions: Homo sapiens; method in brief: as §1
U-251 = assay: Tested in vitro for cytotoxicity in U251 cell line of CNS Cancer; conditions: Homo sapiens, read-out: Log TGI (converted); method in brief: as §2
OVCAR-5 = assay: Tested in vitro for cytotoxicity in OVCAR-5 cell line of Ovarian Cancer; conditions: Homo sapiens, read-out: Log TGI (converted); method in brief: as §1
SNB-78 = assay: Tested in vitro for cytotoxicity in SNB-78 cell line of CNS Cancer; conditions: Homo sapiens, read-out: Log TGI (converted); method in brief: as §2
SNB-19 = assay: Tested in vitro for cytotoxicity in SNB-19 cell line of CNS Cancer; conditions: Homo sapiens, read-out: Log TGI (converted); method in brief: as §3
SF-268 [2] = assay: Tested in vitro for cytotoxicity in SF-268 cell line of CNS cancer; conditions: Homo sapiens, read-out: Log TGI (converted); method in brief: as §1
SK-MEL-28 = assay: Tested in vitro for cytotoxicity in SK-MEL-28 cell line of Melanoma; conditions: Homo sapiens, read-out: Log TGI (converted); method in brief: as §1
Malme-3M [3] = assay: Tested in vitro for cytotoxicity in MALME-3M cell line of Melanoma; conditions: Homo sapiens, read-out: Log TGI (converted); method in brief: as §1
IGROV-1 = assay: Tested in vitro for cytotoxicity in IGROV1 cell lines; conditions: Homo sapiens; method in brief: as §1
TK-10 = assay: Tested in vitro for cytotoxicity in TK-10 cell line of Renal cancer; conditions: Homo sapiens, read-out: Log TGI (converted); method in brief: as §2
XF498 = assay: Tested in vitro for cytotoxicity in XF498 cell line of CNS Cancer; conditions: Homo sapiens, read-out: Log TGI (converted); method in brief: as §3
SNB-75 = assay: Tested in vitro for cytotoxicity in SNB-75 cell line of CNS Cancer; conditions: Homo sapiens, read-out: Log TGI (converted); method in brief: as §2
NCI-H460 = assay: Tested in vitro for cytotoxicity in NCI-H460 cell line of Non-Small Cell Lung Cancer; conditions: Homo sapiens, read-out: Log TGI (converted); method in brief: as §1
LOX IMVI = assay: Tested in vitro for cytotoxicity in LOX IMVI cell line of Melanoma; conditions: Homo sapiens, read-out: Log TGI (converted); method in brief: as §1
A498 = assay: Tested in vitro for cytotoxicity in A498 cell line of Renal cancer; conditions: Homo sapiens, read-out: Log TGI (converted); method in brief: as §1
UO-31 = assay: Tested in vitro for cytotoxicity in UO-31 cell line of Renal cancer; conditions: Homo sapiens, read-out: Log TGI (converted); method in brief: as §2
Malme-3M [4] = assay: Tested in vitro for cytotoxicity in MALME-3M; conditions: Homo sapiens; method in brief: as §1
UACC-62 = assay: Tested in vitro for cytotoxicity in UACC-62 cell line of Melanoma; conditions: Homo sapiens, read-out: Log TGI (converted); method in brief: as §2
HOP-18 = assay: Tested in vitro for cytotoxicity in HOP-18 cell line of Non-Small Cell Lung Cancer; conditions: Homo sapiens, read-out: Log TGI (converted); method in brief: as §1
HT-29 = assay: Tested in vitro for cytotoxicity in HT-29 cell line of Colon Cancer; conditions: Homo sapiens, read-out: Log TGI (converted); method in brief: as §1
LXFL 529 = assay: Tested in vitro for cytotoxicity in LXFL-529 cell line of Non-Small Cell Lung Cancer; conditions: Homo sapiens, read-out: Log TGI (converted); method in brief: as §1
KM-20L2 = assay: Tested in vitro for cytotoxicity in KM20L2 cell line of Colon Cancer; conditions: Homo sapiens, read-out: Log TGI (converted); method in brief: as §3

COc1ccc2[nH]c3c(C)c4cc[n+](C)cc4c(C)c3c2c1
TGI (HCT-116): > 100 µM
TGI (HOP-92): 79.4 µM
TGI (SW-620): > 100 µM
TGI (NCI-H522): 7.94 µM
TGI (DMS-273): 63.1 µM
TGI (OVCAR-8): 31.6 µM
TGI (OVCAR-3): 100 µM
TGI (HL-60): > 100 µM
GI50 (CCRF-CEM): 4.22 µM
GI50 (SF-268 [1]): 409 nM
TGI (U-251): 5.01 µM
TGI (OVCAR-5): > 100 µM
TGI (SNB-78): 10 µM
TGI (SNB-19): 10 µM
TGI (SF-268 [2]): 5.01 µM
TGI (SK-MEL-28): 50.1 µM
TGI (Malme-3M [3]): 25.1 µM
GI50 (IGROV-1): 3.62 µM
TGI (TK-10): > 100 µM
TGI (XF498): 10 µM
TGI (SNB-75): 3.16 µM
TGI (NCI-H460): 79.4 µM
TGI (LOX IMVI): > 100 µM
TGI (A498): > 100 µM
TGI (UO-31): > 100 µM
GI50 (Malme-3M [4]): 5.27 µM
TGI (UACC-62): > 100 µM
TGI (HOP-18): > 100 µM
TGI (HT-29): > 100 µM
TGI (LXFL 529): 10 µM
TGI (KM-20L2): > 100 µM
